In ChEMBL document CHEMBL1133661, “Synthesis and in vitro anti-mycobacterium activity of N-alkyl-1, 2-dihydro-2-thioxo-3-pyridinecarbothioamides. Preliminary toxicity and pharmacokinetic evaluation” (J Med Chem, 2000):
Values after ≈ are worked out from the molar mass of the structure shown.

System: Mycobacterium avium
Experiment: In Vitro antimicrobial activity against the Mycobacterium avium complex (MAC) strain ATCC 15769
Type: functional
Conditions: not given
Procedure, shortened: (§1)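 MIC by radiometric broth dilution (BACTEC 460-TB) in 7H12 liquid medium containing 14C-palmitic acid. Growth read as 14CO2 release, recorded as growth index (0–999). Compounds stocked in DMSO; working solutions at 40-fold final concentration made in sterile distilled water. Ethambutol reference. MIC expressed in µg/mL.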

Row | SMILES | MIC
1 | CCCCCCNC(=O)c1cccnc1S | 8 µg/mL (≈ 33.6 µM)
2 | OCC/N=C(\S)c1cccnc1S | 8 µg/mL (≈ 37.3 µM)
3 | CCC/N=C(\S)c1cccnc1S | 2 µg/mL (≈ 9.42 µM)
4 | CC/N=C(\S)c1cccnc1S | 4 µg/mL (≈ 20.2 µM)
5 | CCCCC/N=C(\S)c1cccnc1S | 1 µg/mL (≈ 4.16 µM)
6 | CCCC/N=C(\S)c1cccnc1S | 1 µg/mL (≈ 4.42 µM)
7 | CCCCCCC/N=C(\S)c1cccnc1S | 2 µg/mL (≈ 7.45 µM)
8 | CCCCCCCCCC/N=C(\S)c1cccnc1S | 16 µg/mL (≈ 51.5 µM)
9 | CCCCCCCC/N=C(\S)c1cccnc1S | 4 µg/mL (≈ 14.2 µM)
10 | CCCCCCCCCCCCCCCCCC/N=C(\S)c1cccnc1S | 64 µg/mL (≈ 151 µM)

System: Mycobacterium avium
Experiment: In Vitro antimicrobial activity against the Mycobacterium avium complex (MAC) Wild type strain AN2
Type: functional
Conditions: not given
Procedure, shortened: as §1

Row | SMILES | MIC
11 | OCC/N=C(\S)c1cccnc1S | 8 µg/mL (≈ 37.3 µM)
12 | CCC/N=C(\S)c1cccnc1S | 4 µg/mL (≈ 18.8 µM)
13 | CC/N=C(\S)c1cccnc1S | 8 µg/mL (≈ 40.3 µM)
14 | CCCCC/N=C(\S)c1cccnc1S | 2 µg/mL (≈ 8.32 µM)
15 | CCCC/N=C(\S)c1cccnc1S | 4 µg/mL (≈ 17.7 µM)
16 | CCCCCCC/N=C(\S)c1cccnc1S | 4 µg/mL (≈ 14.9 µM)
17 | CCCCCCCCCC/N=C(\S)c1cccnc1S | 32 µg/mL (≈ 103 µM)
18 | CCCCCCCC/N=C(\S)c1cccnc1S | 4 µg/mL (≈ 14.2 µM)
19 | CCCCCCCCCCCCCCCCCC/N=C(\S)c1cccnc1S | 32 µg/mL (≈ 75.7 µM)

System: not listed separately
Experiment: Mean residence time (MRT) in rats after intravenous administration.
Type: ADME, organism-based
Conditions: rat, in vivo
Procedure, shortened: (§2)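 Male Wistar rats (250-300 g), single 20 mg/kg i.v. dose in poly(ethylene glycol) 400, given through a permanent jugular-vein cannula that also served for blood sampling. Plasma levels measured by GC-MS (electron impact 70 eV; ions 233, 181, 168, 137, 104 monitored). Parameters derived by noncompartmental analysis.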

Row | SMILES | MRT
20 | CC/N=C(\S)c1cccnc1S | 47.6 min

System: not listed separately
Experiment: Clearance (CL) value in rats after intravenous administration.
Type: ADME, organism-based
Conditions: rat, in vivo, read-out: CI
Procedure, shortened: as §2

Row | SMILES | clearance
21 | CC/N=C(\S)c1cccnc1S | 20 mL/min
22 | CCCCCCC/N=C(\S)c1cccnc1S | 50 mL/min

System: Mycobacterium avium
Experiment: In Vitro antimicrobial activity against the Mycobacterium avium complex (MAC) Wild type strain AN1
Type: functional
Conditions: not given
Procedure, shortened: as §1

Row | SMILES | MIC
23 | OCC/N=C(\S)c1cccnc1S | 4 µg/mL (≈ 18.7 µM)
24 | CCC/N=C(\S)c1cccnc1S | 2 µg/mL (≈ 9.42 µM)
25 | CC/N=C(\S)c1cccnc1S | 4 µg/mL (≈ 20.2 µM)
26 | CCCCC/N=C(\S)c1cccnc1S | 1 µg/mL (≈ 4.16 µM)
27 | CCCC/N=C(\S)c1cccnc1S | 4 µg/mL (≈ 17.7 µM)
28 | CCCCCCC/N=C(\S)c1cccnc1S | 4 µg/mL (≈ 14.9 µM)
29 | CCCCCCCCCC/N=C(\S)c1cccnc1S | 32 µg/mL (≈ 103 µM)
30 | CCCCCCCC/N=C(\S)c1cccnc1S | 8 µg/mL (≈ 28.3 µM)
31 | CCCCCCCCCCCCCCCCCC/N=C(\S)c1cccnc1S | 32 µg/mL (≈ 75.7 µM)

System: not listed separately
Experiment: Volume of distribution in rats after intravenous administration
Type: ADME, organism-based
Conditions: rat, in vivo, read-out: Vss
Procedure, shortened: as §2

Row | SMILES | Vd
32 | CC/N=C(\S)c1cccnc1S | 0.93 L
33 | CCCCCCC/N=C(\S)c1cccnc1S | 1.28 L

System: Mycobacterium avium
Experiment: In Vitro antimicrobial activity against the Mycobacterium avium complex (MAC) Wild type strain ISS 486
Type: functional
Conditions: not given
Procedure, shortened: as §1

Row | SMILES | MIC
34 | OCC/N=C(\S)c1cccnc1S | 8 µg/mL (≈ 37.3 µM)
35 | CCC/N=C(\S)c1cccnc1S | 1 µg/mL (≈ 4.71 µM)
36 | CC/N=C(\S)c1cccnc1S | 4 µg/mL (≈ 20.2 µM)
37 | CCCCC/N=C(\S)c1cccnc1S | 1 µg/mL (≈ 4.16 µM)
38 | CCCC/N=C(\S)c1cccnc1S | 2 µg/mL (≈ 8.84 µM)
39 | CCCCCCC/N=C(\S)c1cccnc1S | 4 µg/mL (≈ 14.9 µM)
40 | CCCCCCCCCC/N=C(\S)c1cccnc1S | 32 µg/mL (≈ 103 µM)
41 | CCCCCCCC/N=C(\S)c1cccnc1S | 8 µg/mL (≈ 28.3 µM)
42 | CCCCCCCCCCCCCCCCCC/N=C(\S)c1cccnc1S | 32 µg/mL (≈ 75.7 µM)

System: Mycobacterium tuberculosis
Experiment: In Vitro antimicrobial activity against the Mycobacterium tuberculosis (MT) Wild type strain MT-1
Type: functional
Conditions: not given
Procedure, shortened: as §1

Row | SMILES | MIC
43 | CCCCCCNC(=O)c1cccnc1S | 8 µg/mL (≈ 33.6 µM)
44 | OCC/N=C(\S)c1cccnc1S | 4 µg/mL (≈ 18.7 µM)
45 | CCC/N=C(\S)c1cccnc1S | 4 µg/mL (≈ 18.8 µM)
46 | CC/N=C(\S)c1cccnc1S | 1 µg/mL (≈ 5.04 µM)
47 | CCCCC/N=C(\S)c1cccnc1S | 4 µg/mL (≈ 16.6 µM)
48 | CCCC/N=C(\S)c1cccnc1S | 4 µg/mL (≈ 17.7 µM)
49 | CCCCCCC/N=C(\S)c1cccnc1S | 2 µg/mL (≈ 7.45 µM)
50 | CCCCCCCCCC/N=C(\S)c1cccnc1S | 64 µg/mL (≈ 206 µM)
51 | CCCCCCCC/N=C(\S)c1cccnc1S | 4 µg/mL (≈ 14.2 µM)
52 | CCCCCCCCCCCCCCCCCC/N=C(\S)c1cccnc1S | 64 µg/mL (≈ 151 µM)

System: Mycobacterium tuberculosis
Experiment: In Vitro antimicrobial activity against the Mycobacterium tuberculosis (MT) strain H-37-Rv ATCC
Type: functional
Conditions: not given
Procedure, shortened: as §1

Row | SMILES | MIC
53 | CCCCCCNC(=O)c1cccnc1S | 8 µg/mL (≈ 33.6 µM)
54 | OCC/N=C(\S)c1cccnc1S | 2 µg/mL (≈ 9.33 µM)
55 | CCC/N=C(\S)c1cccnc1S | 2 µg/mL (≈ 9.42 µM)
56 | CC/N=C(\S)c1cccnc1S | 0.5 µg/mL (≈ 2.52 µM)
57 | CCCCC/N=C(\S)c1cccnc1S | 2 µg/mL (≈ 8.32 µM)
58 | CCCC/N=C(\S)c1cccnc1S | 4 µg/mL (≈ 17.7 µM)
59 | CCCCCCC/N=C(\S)c1cccnc1S | 0.5 µg/mL (≈ 1.86 µM)
60 | CCCCCCCCCC/N=C(\S)c1cccnc1S | 16 µg/mL (≈ 51.5 µM)
61 | CCCCCCCC/N=C(\S)c1cccnc1S | 1 µg/mL (≈ 3.54 µM)
62 | CCCCCCCCCCCCCCCCCC/N=C(\S)c1cccnc1S | 32 µg/mL (≈ 75.7 µM)

System: Mycobacterium tuberculosis
Experiment: In Vitro antimicrobial activity against the Mycobacterium tuberculosis (MT) Wild type strain MT-2
Type: functional
Conditions: not given
Procedure, shortened: as §1

Row | SMILES | MIC
63 | CCCCCCNC(=O)c1cccnc1S | 16 µg/mL (≈ 67.1 µM)
64 | OCC/N=C(\S)c1cccnc1S | 8 µg/mL (≈ 37.3 µM)
65 | CCC/N=C(\S)c1cccnc1S | 4 µg/mL (≈ 18.8 µM)
66 | CC/N=C(\S)c1cccnc1S | 1 µg/mL (≈ 5.04 µM)
67 | CCCCC/N=C(\S)c1cccnc1S | 4 µg/mL (≈ 16.6 µM)
68 | CCCC/N=C(\S)c1cccnc1S | 4 µg/mL (≈ 17.7 µM)
69 | CCCCCCC/N=C(\S)c1cccnc1S | 2 µg/mL (≈ 7.45 µM)
70 | CCCCCCCCCC/N=C(\S)c1cccnc1S | 64 µg/mL (≈ 206 µM)
71 | CCCCCCCC/N=C(\S)c1cccnc1S | 4 µg/mL (≈ 14.2 µM)
72 | CCCCCCCCCCCCCCCCCC/N=C(\S)c1cccnc1S | 64 µg/mL (≈ 151 µM)

System: not listed separately
Experiment: Elimination half life value after intravenous administration in rats
Type: ADME, organism-based
Conditions: rat, in vivo
Procedure, shortened: as §2

Row | SMILES | half-life
73 | CC/N=C(\S)c1cccnc1S | 37.2 min
74 | CCCCCCC/N=C(\S)c1cccnc1S | 28 min

System: not listed separately
Experiment: Area under curve (AUC) value of the compound
Type: ADME
Conditions: not given
Procedure, shortened: as §2

Row | SMILES | AUC
75 | CC/N=C(\S)c1cccnc1S | 18500 ng·h/mL
76 | CCCCCCC/N=C(\S)c1cccnc1S | 8250 ng·h/mL

System: not listed separately
Experiment: Mean residence time (MRT) in rats after intravenous administration
Type: ADME, organism-based
Conditions: rat, in vivo
Procedure, shortened: as §2

Row | SMILES | MRT
77 | CCCCCCC/N=C(\S)c1cccnc1S | 28.9 min

System: Mycobacterium avium
Experiment: In Vitro antimicrobial activity against the Mycobacterium avium complex (MAC) Wild type strain AN3
Type: functional
Conditions: not given
Procedure, shortened: as §1

Row | SMILES | MIC
78 | OCC/N=C(\S)c1cccnc1S | 4 µg/mL (≈ 18.7 µM)
79 | CCC/N=C(\S)c1cccnc1S | 2 µg/mL (≈ 9.42 µM)
80 | CC/N=C(\S)c1cccnc1S | 8 µg/mL (≈ 40.3 µM)
81 | CCCCC/N=C(\S)c1cccnc1S | 1 µg/mL (≈ 4.16 µM)
82 | CCCC/N=C(\S)c1cccnc1S | 4 µg/mL (≈ 17.7 µM)
83 | CCCCCCC/N=C(\S)c1cccnc1S | 4 µg/mL (≈ 14.9 µM)
84 | CCCCCCCCCC/N=C(\S)c1cccnc1S | 32 µg/mL (≈ 103 µM)
85 | CCCCCCCC/N=C(\S)c1cccnc1S | 4 µg/mL (≈ 14.2 µM)
86 | CCCCCCCCCCCCCCCCCC/N=C(\S)c1cccnc1S | 32 µg/mL (≈ 75.7 µM)
